Measurements reported in the M2OR odorant receptor database.

How the values were obtained:
Conditions in all cases: stereoisomer not certain
[1] = molecular target: T1, OR13H1 (Homo sapiens) (UniProt Q8NG92)
T1 sequence (whole entry): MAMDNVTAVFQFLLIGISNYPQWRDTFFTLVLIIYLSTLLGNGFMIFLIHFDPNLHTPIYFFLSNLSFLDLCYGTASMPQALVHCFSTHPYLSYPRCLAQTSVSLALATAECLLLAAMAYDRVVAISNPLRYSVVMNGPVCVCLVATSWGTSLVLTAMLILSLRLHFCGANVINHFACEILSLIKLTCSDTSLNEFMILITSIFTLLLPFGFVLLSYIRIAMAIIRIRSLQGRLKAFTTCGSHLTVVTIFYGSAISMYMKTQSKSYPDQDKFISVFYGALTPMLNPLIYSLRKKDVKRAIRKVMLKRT
Summary of the method: (§1)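 Each receptor–molecule pair is labelled responsive or non-responsive (inactive) according to whether the original authors judged the measured signal statistically different from baseline. The data were taken from the main text and supplementary material of published papers and checked for typos and inconsistencies. Assay methods differed by source, with transient luciferase assays in mammalian cell lines being common.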

[2] = molecular target: T2, OR13J1 (Homo sapiens) (UniProt Q8NGT2)
T2 sequence (whole entry): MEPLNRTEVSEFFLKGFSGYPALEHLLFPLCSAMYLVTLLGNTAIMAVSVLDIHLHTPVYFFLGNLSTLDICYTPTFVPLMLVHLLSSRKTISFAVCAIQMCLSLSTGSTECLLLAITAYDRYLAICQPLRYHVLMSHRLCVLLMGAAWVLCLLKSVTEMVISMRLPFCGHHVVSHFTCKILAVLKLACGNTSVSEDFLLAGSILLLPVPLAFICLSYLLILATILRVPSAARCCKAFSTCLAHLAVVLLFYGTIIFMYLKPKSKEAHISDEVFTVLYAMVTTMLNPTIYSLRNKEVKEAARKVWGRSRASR
Summary of the method: as §1

[3] = molecular target: T3, OR14A16 (Homo sapiens) (UniProt Q8NHC5)
T3 sequence (whole entry): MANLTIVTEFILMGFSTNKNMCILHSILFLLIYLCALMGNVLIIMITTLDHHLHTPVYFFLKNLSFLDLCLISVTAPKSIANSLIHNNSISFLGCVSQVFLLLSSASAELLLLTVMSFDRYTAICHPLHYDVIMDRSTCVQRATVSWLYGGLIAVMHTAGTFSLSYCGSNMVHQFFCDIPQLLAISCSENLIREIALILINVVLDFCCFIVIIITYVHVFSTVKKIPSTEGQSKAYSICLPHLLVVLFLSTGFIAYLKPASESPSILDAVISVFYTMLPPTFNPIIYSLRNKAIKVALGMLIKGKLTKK
Summary of the method: as §1

[4] = molecular target: T4, OR14A2 (Homo sapiens) (UniProt Q96R54)
T4 sequence (whole entry): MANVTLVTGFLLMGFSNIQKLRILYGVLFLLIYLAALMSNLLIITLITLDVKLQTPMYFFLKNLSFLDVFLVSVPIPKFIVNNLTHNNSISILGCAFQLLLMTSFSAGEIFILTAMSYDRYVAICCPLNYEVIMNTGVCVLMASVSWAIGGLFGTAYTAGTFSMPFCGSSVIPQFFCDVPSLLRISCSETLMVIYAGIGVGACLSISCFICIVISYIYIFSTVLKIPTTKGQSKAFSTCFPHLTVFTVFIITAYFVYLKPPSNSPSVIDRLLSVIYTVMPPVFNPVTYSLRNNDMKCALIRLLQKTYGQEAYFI
Summary of the method: as §1

[5] = molecular target: T5, OR14C36 (Homo sapiens) (UniProt Q8NHC7)
T5 sequence (whole entry): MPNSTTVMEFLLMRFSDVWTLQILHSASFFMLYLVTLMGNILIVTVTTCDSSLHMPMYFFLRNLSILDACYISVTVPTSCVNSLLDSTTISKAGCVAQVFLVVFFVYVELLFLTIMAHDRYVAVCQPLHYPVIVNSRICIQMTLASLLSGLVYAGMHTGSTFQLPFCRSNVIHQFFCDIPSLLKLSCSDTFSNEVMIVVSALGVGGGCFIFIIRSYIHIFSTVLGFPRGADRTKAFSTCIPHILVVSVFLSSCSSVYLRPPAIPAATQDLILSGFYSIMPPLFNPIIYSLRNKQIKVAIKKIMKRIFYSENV
Summary of the method: as §1

[6] = molecular target: T6, OR14I1 (Homo sapiens) (UniProt A6ND48)
T6 sequence (whole entry): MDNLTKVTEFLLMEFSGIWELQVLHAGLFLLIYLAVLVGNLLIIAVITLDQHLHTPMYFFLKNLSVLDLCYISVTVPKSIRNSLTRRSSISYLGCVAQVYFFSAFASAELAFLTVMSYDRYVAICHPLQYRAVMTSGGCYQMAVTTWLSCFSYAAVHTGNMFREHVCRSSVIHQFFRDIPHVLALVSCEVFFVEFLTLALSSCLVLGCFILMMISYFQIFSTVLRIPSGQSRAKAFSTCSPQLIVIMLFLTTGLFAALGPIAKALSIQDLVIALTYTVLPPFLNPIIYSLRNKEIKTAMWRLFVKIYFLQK
Summary of the method: as §1

[7] = molecular target: T7, OR14J1 (Homo sapiens) (UniProt Q9UGF5)
T7 sequence (whole entry): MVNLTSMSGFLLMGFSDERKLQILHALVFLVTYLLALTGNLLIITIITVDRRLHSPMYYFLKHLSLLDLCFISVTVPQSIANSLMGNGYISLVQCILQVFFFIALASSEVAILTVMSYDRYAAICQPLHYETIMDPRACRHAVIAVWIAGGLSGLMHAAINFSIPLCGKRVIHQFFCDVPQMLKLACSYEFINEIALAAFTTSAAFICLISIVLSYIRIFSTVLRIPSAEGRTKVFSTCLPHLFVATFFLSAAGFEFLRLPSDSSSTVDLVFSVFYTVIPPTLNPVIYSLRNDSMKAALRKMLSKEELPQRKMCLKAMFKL
Summary of the method: as §1

[8] = molecular target: T8, OR14K1 (Homo sapiens) (UniProt Q8NGZ2)
T8 sequence (whole entry): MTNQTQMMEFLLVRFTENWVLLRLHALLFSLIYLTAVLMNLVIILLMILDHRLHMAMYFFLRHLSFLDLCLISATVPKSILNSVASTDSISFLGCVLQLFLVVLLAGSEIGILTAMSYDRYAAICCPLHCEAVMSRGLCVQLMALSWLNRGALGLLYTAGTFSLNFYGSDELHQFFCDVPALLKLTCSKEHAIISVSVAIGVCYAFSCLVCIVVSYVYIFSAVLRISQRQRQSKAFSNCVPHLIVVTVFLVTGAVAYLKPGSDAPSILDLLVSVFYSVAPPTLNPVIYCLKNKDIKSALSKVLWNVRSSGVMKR
Summary of the method: as §1

[9] = molecular target: T9, OR1A1 (Homo sapiens) (UniProt Q9P1Q5)
T9 sequence (whole entry): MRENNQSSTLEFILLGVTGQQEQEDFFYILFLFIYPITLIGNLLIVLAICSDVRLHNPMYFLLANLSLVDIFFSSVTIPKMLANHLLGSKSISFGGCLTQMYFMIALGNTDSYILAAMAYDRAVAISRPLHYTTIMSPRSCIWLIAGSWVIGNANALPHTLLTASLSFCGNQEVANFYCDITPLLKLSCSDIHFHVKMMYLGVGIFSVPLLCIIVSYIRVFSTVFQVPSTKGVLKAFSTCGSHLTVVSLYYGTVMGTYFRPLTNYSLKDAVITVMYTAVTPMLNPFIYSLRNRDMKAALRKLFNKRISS
Summary of the method: as §1

Measured: odorant receptor agonist call

CCCC(S)CCOC(C)=O (centres undefined)
active: [9]
inactive: all other assays above
